≈ marks a conversion by molar mass, not a printed value.
Key:
Assay type in all cases: functional
Cryptococcus neoformans = test: Antifungal activity against Cryptococcus neoformans ATCC BLS108 after 72 hrs by micro-broth dilution method
Method in brief: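 This ATCC standard quality-control strain was tested in every assay by NCCLS microdilution. Test agents were dissolved in DMSO and serially diluted in growth medium. Cultures were incubated at 35 C and read at 72 h. MIC80 was the first well with approximately 80% reduced growth relative to the drug-free well.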

Trichophyton rubrum = test: Antifungal activity against Trichophyton rubrum after 7 days by microbroth dilution method; settings: 168 h
Method in brief: (§1)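 Clinical isolates supplied by a hospital were tested by NCCLS broth microdilution. Compounds were dissolved in DMSO, serially diluted in growth medium, inoculated and incubated at 35 C. Growth was read at 7 days for filamentous fungi. MIC80 was taken as the first well with about 80% less growth than the drug-free well.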

Candida albicans = test: Antifungal activity against Candida albicans ATCC Y0109 after 24 hrs by micro-broth dilution method
Method in brief: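 An ATCC standard quality-control strain was included in each run of an NCCLS micro-broth dilution assay. Compounds were dissolved in DMSO, serially diluted in growth medium and incubated at 35 C. Reading was at 24 h, and MIC80 was the first well showing roughly 80% growth reduction versus the drug-free control.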

Candida tropicalis = test: Antifungal activity against Candida tropicalis after 7 days by micro-broth dilution method; settings: 168 h
Method in brief: (§2)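 Micro-broth dilution followed NCCLS methods, using an ATCC standard quality-control strain for C. parapsilosis and a clinical isolate for C. tropicalis. Compounds were dissolved in DMSO, serially diluted in growth medium and incubated at 35 C. MIC80 was the first well with about 80% growth reduction compared with the drug-free well.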

Aspergillus fumigatus = test: Antifungal activity against Aspergillus fumigatus after 7 days by micro-broth dilution method; settings: 168 h; method in brief: as §1
Fonsecaea compacta = test: Antifungal activity against Fonsecaea compacta after 7 days by micro-broth dilution method; settings: 168 h; method in brief: as §1
Candida parapsilosis = test: Antifungal activity against Candida parapsilosis ATCC 0306392 after 7 days by micro-broth dilution method; settings: Lodderomyces parapsilosis, ATCC 0306392, 168 h; method in brief: as §2
Microsporum = test: Antifungal activity against Microsporum gypseum after 7 days by micro-broth dilution method; settings: 168 h; method in brief: as §1

CCCCCc1ccc(C(=O)Nc2ccc(N3CCN(CC(O)(Cn4cncn4)c4ccc(F)cc4F)CC3)c(F)c2)cc1 (stereo not given)
MIC80 (Cryptococcus neoformans): 0.25 µg/mL (≈ 0.412 µM)
MIC80 (Trichophyton rubrum): 1 µg/mL (≈ 1.65 µM)
MIC80 (Candida albicans): 0.25 µg/mL (≈ 0.412 µM)
MIC80 (Candida tropicalis): 4 µg/mL (≈ 6.59 µM)
MIC80 (Aspergillus fumigatus): 4 µg/mL (≈ 6.59 µM)
MIC80 (Fonsecaea compacta): 1 µg/mL (≈ 1.65 µM)
MIC80 (Candida parapsilosis): 0.25 µg/mL (≈ 0.412 µM)
MIC80 (Microsporum): 1 µg/mL (≈ 1.65 µM)

COc1ccccc1C(=O)Nc1ccc(N2CCN(CC(O)(Cn3cncn3)c3ccc(F)cc3F)CC2)c(F)c1 (stereo not given)
MIC80 (Cryptococcus neoformans): 0.0625 µg/mL (≈ 0.11 µM)
MIC80 (Trichophyton rubrum): 0.0625 µg/mL (≈ 0.11 µM)
MIC80 (Candida albicans): 0.0625 µg/mL (≈ 0.11 µM)
MIC80 (Candida tropicalis): 0.0152 µg/mL (≈ 0.0268 µM)
MIC80 (Aspergillus fumigatus): 1 µg/mL (≈ 1.76 µM)
MIC80 (Fonsecaea compacta): 0.25 µg/mL (≈ 0.441 µM)
MIC80 (Candida parapsilosis): 0.25 µg/mL (≈ 0.441 µM)
MIC80 (Microsporum): 0.0625 µg/mL (≈ 0.11 µM)

COc1cccc(C(=O)Nc2ccc(N3CCN(CC(O)(Cn4cncn4)c4ccc(F)cc4F)CC3)c(F)c2)c1 (stereo not given)
MIC80 (Cryptococcus neoformans): 0.0152 µg/mL (≈ 0.0268 µM)
MIC80 (Trichophyton rubrum): 0.0152 µg/mL (≈ 0.0268 µM)
MIC80 (Candida albicans): 0.0625 µg/mL (≈ 0.11 µM)
MIC80 (Candida tropicalis): 0.0152 µg/mL (≈ 0.0268 µM)
MIC80 (Aspergillus fumigatus): 1 µg/mL (≈ 1.76 µM)
MIC80 (Fonsecaea compacta): 0.25 µg/mL (≈ 0.441 µM)
MIC80 (Candida parapsilosis): 0.0152 µg/mL (≈ 0.0268 µM)
MIC80 (Microsporum): 0.25 µg/mL (≈ 0.441 µM)

O=C(Nc1ccc(N2CCN(CC(O)(Cn3cncn3)c3ccc(F)cc3F)CC2)c(F)c1)c1cccc(C(F)(F)F)c1 (stereo not given)
MIC80 (Cryptococcus neoformans): 0.25 µg/mL (≈ 0.414 µM)
MIC80 (Trichophyton rubrum): 0.0625 µg/mL (≈ 0.103 µM)
MIC80 (Candida albicans): 0.25 µg/mL (≈ 0.414 µM)
MIC80 (Candida tropicalis): 0.25 µg/mL (≈ 0.414 µM)
MIC80 (Aspergillus fumigatus): 4 µg/mL (≈ 6.62 µM)
MIC80 (Fonsecaea compacta): 0.25 µg/mL (≈ 0.414 µM)
MIC80 (Candida parapsilosis): 0.0152 µg/mL (≈ 0.0251 µM)
MIC80 (Microsporum): 0.0625 µg/mL (≈ 0.103 µM)

O=C(Nc1ccc(N2CCN(CC(O)(Cn3cncn3)c3ccc(F)cc3F)CC2)c(F)c1)c1ccc([N+](=O)[O-])cc1 (stereo not given)
MIC80 (Cryptococcus neoformans): 0.25 µg/mL (≈ 0.43 µM)
MIC80 (Trichophyton rubrum): 0.25 µg/mL (≈ 0.43 µM)
MIC80 (Candida albicans): 0.25 µg/mL (≈ 0.43 µM)
MIC80 (Candida tropicalis): 4 µg/mL (≈ 6.88 µM)
MIC80 (Aspergillus fumigatus): 4 µg/mL (≈ 6.88 µM)
MIC80 (Fonsecaea compacta): 0.0625 µg/mL (≈ 0.107 µM)
MIC80 (Candida parapsilosis): 1 µg/mL (≈ 1.72 µM)
MIC80 (Microsporum): 0.0625 µg/mL (≈ 0.107 µM)

O=C(Nc1ccc(N2CCN(CC(O)(Cn3cncn3)c3ccc(F)cc3F)CC2)c(F)c1)c1ccc(Cl)cc1Cl (stereo not given)
MIC80 (Cryptococcus neoformans): 0.0625 µg/mL (≈ 0.103 µM)
MIC80 (Trichophyton rubrum): 0.0625 µg/mL (≈ 0.103 µM)
MIC80 (Candida albicans): 0.25 µg/mL (≈ 0.413 µM)
MIC80 (Candida tropicalis): 0.0625 µg/mL (≈ 0.103 µM)
MIC80 (Aspergillus fumigatus): 0.25 µg/mL (≈ 0.413 µM)
MIC80 (Fonsecaea compacta): 0.25 µg/mL (≈ 0.413 µM)
MIC80 (Candida parapsilosis): 0.0152 µg/mL (≈ 0.0251 µM)
MIC80 (Microsporum): 0.0039 µg/mL (≈ 0.00644 µM)

O=C(Nc1ccc(N2CCN(CC(O)(Cn3cncn3)c3ccc(F)cc3F)CC2)c(F)c1)c1ccc(Cl)cc1 (stereo not given)
MIC80 (Cryptococcus neoformans): 0.25 µg/mL (≈ 0.438 µM)
MIC80 (Trichophyton rubrum): 0.0625 µg/mL (≈ 0.109 µM)
MIC80 (Candida albicans): 0.0625 µg/mL (≈ 0.109 µM)
MIC80 (Candida tropicalis): 0.0152 µg/mL (≈ 0.0266 µM)
MIC80 (Aspergillus fumigatus): 0.25 µg/mL (≈ 0.438 µM)
MIC80 (Fonsecaea compacta): 0.0625 µg/mL (≈ 0.109 µM)
MIC80 (Candida parapsilosis): 0.0152 µg/mL (≈ 0.0266 µM)
MIC80 (Microsporum): 0.25 µg/mL (≈ 0.438 µM)

COc1ccc(C(=O)Nc2ccc(N3CCN(CC(O)(Cn4cncn4)c4ccc(F)cc4F)CC3)c(F)c2)cc1 (stereo not given)
MIC80 (Cryptococcus neoformans): 0.0625 µg/mL (≈ 0.11 µM)
MIC80 (Trichophyton rubrum): 0.25 µg/mL (≈ 0.441 µM)
MIC80 (Candida albicans): 0.0152 µg/mL (≈ 0.0268 µM)
MIC80 (Candida tropicalis): 0.0152 µg/mL (≈ 0.0268 µM)
MIC80 (Aspergillus fumigatus): 0.25 µg/mL (≈ 0.441 µM)
MIC80 (Fonsecaea compacta): 0.25 µg/mL (≈ 0.441 µM)
MIC80 (Candida parapsilosis): 0.0152 µg/mL (≈ 0.0268 µM)
MIC80 (Microsporum): 0.25 µg/mL (≈ 0.441 µM)

OC(Cn1cncn1)(Cn1cncn1)c1ccc(F)cc1F [FLUCONAZOLE]
MIC80 (Cryptococcus neoformans): 1 µg/mL (≈ 3.27 µM)
MIC80 (Trichophyton rubrum): 0.25 µg/mL (≈ 0.816 µM)
MIC80 (Candida albicans): 4 µg/mL (≈ 13.1 µM)
MIC80 (Candida tropicalis): 1 µg/mL (≈ 3.27 µM)
MIC80 (Aspergillus fumigatus): 64 µg/mL (≈ 209 µM)
MIC80 (Fonsecaea compacta): 16 µg/mL (≈ 52.2 µM)
MIC80 (Candida parapsilosis): 1 µg/mL (≈ 3.27 µM)
MIC80 (Microsporum): 0.25 µg/mL (≈ 0.816 µM)

CCCc1ccc(C(=O)Nc2ccc(N3CCN(CC(O)(Cn4cncn4)c4ccc(F)cc4F)CC3)c(F)c2)cc1 (stereo not given)
MIC80 (Cryptococcus neoformans): 1 µg/mL (≈ 1.73 µM)
MIC80 (Trichophyton rubrum): 0.25 µg/mL (≈ 0.432 µM)
MIC80 (Candida albicans): 1 µg/mL (≈ 1.73 µM)
MIC80 (Candida tropicalis): 1 µg/mL (≈ 1.73 µM)
MIC80 (Aspergillus fumigatus): 4 µg/mL (≈ 6.91 µM)
MIC80 (Fonsecaea compacta): 0.25 µg/mL (≈ 0.432 µM)
MIC80 (Candida parapsilosis): 0.0625 µg/mL (≈ 0.108 µM)
MIC80 (Microsporum): 0.25 µg/mL (≈ 0.432 µM)

CC(C)(C)c1ccc(C(=O)Nc2ccc(N3CCN(CC(O)(Cn4cncn4)c4ccc(F)cc4F)CC3)c(F)c2)cc1 (stereo not given)
MIC80 (Cryptococcus neoformans): 0.25 µg/mL (≈ 0.422 µM)
MIC80 (Trichophyton rubrum): 4 µg/mL (≈ 6.75 µM)
MIC80 (Candida albicans): 1 µg/mL (≈ 1.69 µM)
MIC80 (Candida tropicalis): 0.25 µg/mL (≈ 0.422 µM)
MIC80 (Aspergillus fumigatus): 4 µg/mL (≈ 6.75 µM)
MIC80 (Fonsecaea compacta): 0.25 µg/mL (≈ 0.422 µM)
MIC80 (Candida parapsilosis): 0.0625 µg/mL (≈ 0.105 µM)
MIC80 (Microsporum): 0.25 µg/mL (≈ 0.422 µM)

Cc1ccc(C(=O)Nc2ccc(N3CCN(CC(O)(Cn4cncn4)c4ccc(F)cc4F)CC3)c(F)c2)c(C)c1 (stereo not given)
MIC80 (Cryptococcus neoformans): 0.0625 µg/mL (≈ 0.111 µM)
MIC80 (Trichophyton rubrum): 0.0625 µg/mL (≈ 0.111 µM)
MIC80 (Candida albicans): 0.25 µg/mL (≈ 0.443 µM)
MIC80 (Candida tropicalis): 0.0625 µg/mL (≈ 0.111 µM)
MIC80 (Aspergillus fumigatus): 1 µg/mL (≈ 1.77 µM)
MIC80 (Fonsecaea compacta): 0.25 µg/mL (≈ 0.443 µM)
MIC80 (Candida parapsilosis): 0.25 µg/mL (≈ 0.443 µM)
MIC80 (Microsporum): 0.0152 µg/mL (≈ 0.0269 µM)

O=C(Nc1ccc(N2CCN(CC(O)(Cn3cncn3)c3ccc(F)cc3F)CC2)c(F)c1)c1cccc(Cl)c1 (stereo not given)
MIC80 (Cryptococcus neoformans): 0.25 µg/mL (≈ 0.438 µM)
MIC80 (Trichophyton rubrum): 0.0625 µg/mL (≈ 0.109 µM)
MIC80 (Candida albicans): 0.25 µg/mL (≈ 0.438 µM)
MIC80 (Candida tropicalis): 0.0625 µg/mL (≈ 0.109 µM)
MIC80 (Aspergillus fumigatus): 4 µg/mL (≈ 7.01 µM)
MIC80 (Fonsecaea compacta): 0.25 µg/mL (≈ 0.438 µM)
MIC80 (Candida parapsilosis): 0.0152 µg/mL (≈ 0.0266 µM)
MIC80 (Microsporum): 0.0625 µg/mL (≈ 0.109 µM)

Cc1ccccc1C(=O)Nc1ccc(N2CCN(CC(O)(Cn3cncn3)c3ccc(F)cc3F)CC2)c(F)c1 (stereo not given)
MIC80 (Cryptococcus neoformans): 0.0625 µg/mL (≈ 0.114 µM)
MIC80 (Trichophyton rubrum): 0.0625 µg/mL (≈ 0.114 µM)
MIC80 (Candida albicans): 0.0625 µg/mL (≈ 0.114 µM)
MIC80 (Candida tropicalis): 0.0152 µg/mL (≈ 0.0276 µM)
MIC80 (Aspergillus fumigatus): 1 µg/mL (≈ 1.82 µM)
MIC80 (Fonsecaea compacta): 0.25 µg/mL (≈ 0.454 µM)
MIC80 (Candida parapsilosis): 0.0152 µg/mL (≈ 0.0276 µM)
MIC80 (Microsporum): 0.0152 µg/mL (≈ 0.0276 µM)

O=C(Nc1ccc(N2CCN(CC(O)(Cn3cncn3)c3ccc(F)cc3F)CC2)c(F)c1)c1ccccc1Cl (stereo not given)
MIC80 (Cryptococcus neoformans): 0.25 µg/mL (≈ 0.438 µM)
MIC80 (Trichophyton rubrum): 0.0152 µg/mL (≈ 0.0266 µM)
MIC80 (Candida albicans): 0.0152 µg/mL (≈ 0.0266 µM)
MIC80 (Candida tropicalis): 0.0152 µg/mL (≈ 0.0266 µM)
MIC80 (Aspergillus fumigatus): 1 µg/mL (≈ 1.75 µM)
MIC80 (Fonsecaea compacta): 0.0625 µg/mL (≈ 0.109 µM)
MIC80 (Candida parapsilosis): 0.0152 µg/mL (≈ 0.0266 µM)
MIC80 (Microsporum): 0.0152 µg/mL (≈ 0.0266 µM)

Reference: ChEMBL document CHEMBL1147868, “Synthesis of novel triazole derivatives as inhibitors of cytochrome P450 14alpha-demethylase (CYP51)” (2007)
